ChEMBL document CHEMBL5154657, “Design, synthesis and biological evaluation of 1,5-disubstituted α-amino tetrazole derivatives as non-covalent inflammasome-caspase-1 complex inhibitors with potential application against immune and inflammatory disorders” (Eur J Med Chem, 2022)

How the values were obtained:
Caspase-1 = molecular target: T1, Caspase-1 (Homo sapiens, UniProt P29466); experiment: Inhibition of caspase 1 (unknown origin) using YVAD-AFC as substrate by fluorescence analysis
T1 sequence (P29466 whole entry): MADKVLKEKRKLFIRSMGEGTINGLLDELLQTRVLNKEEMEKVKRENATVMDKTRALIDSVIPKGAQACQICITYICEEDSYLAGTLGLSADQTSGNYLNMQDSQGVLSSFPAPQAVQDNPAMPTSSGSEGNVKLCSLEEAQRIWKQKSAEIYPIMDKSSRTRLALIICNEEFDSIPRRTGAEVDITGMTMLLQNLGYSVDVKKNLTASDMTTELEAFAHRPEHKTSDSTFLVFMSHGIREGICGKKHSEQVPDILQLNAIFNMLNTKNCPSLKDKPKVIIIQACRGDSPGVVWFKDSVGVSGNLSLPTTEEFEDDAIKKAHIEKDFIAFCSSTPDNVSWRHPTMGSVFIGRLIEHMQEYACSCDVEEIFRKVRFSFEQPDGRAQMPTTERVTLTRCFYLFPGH
Summary of the method: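 Caspase-1 activity is followed as a time course of fluorescence from cleavage of an AFC-labelled peptide substrate (Ex/Em 400/505 nm). Compounds are tested as a 10-dose series with 3-fold serial dilution starting at 100 μM or 10 μM. IC50 is the concentration halving enzyme activity. Curves are fitted only when activity at the top concentration is below 60%.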

Caspase-1 (Homo sapiens) = molecular target: T2, Caspase-1 (Homo sapiens) (UniProt P29466); experiment: Inhibition of caspase 1 (unknown origin) assessed as enzyme residual activity using YVAD-AFC as substrate at 100 uM by fluorescence analysis
T2 sequence (whole entry): T1 sequence (P29466 whole entry)
Summary of the method: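 Caspase-1 cleavage of an AFC-labelled peptide substrate is monitored over time by fluorescence (Ex/Em 400/505 nm). Residual enzyme activity is expressed as % with 100 μM compound, relative to an untreated control.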

[1] = Cytotoxicity against human U-937 cells assessed as reduction in cell viability at 100 uM after 48 hrs by MTT assay; format: toxicity, cell-based; settings: read-out: INH
Summary of the method: (§1)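 Human histiocytic lymphoma U937 cells are grown in RPMI 1640 with 10% FBS, penicillin and streptomycin at 37 °C under 5% CO₂. They are seeded at 10000 cells/well and exposed to compound from 1 nM to 100 μM for 48 h, with matched DMSO-only solvent controls. MTT (0.1 mg) is added for 4 h at 37 °C, cells are lysed, and A595 is read. Viability is given as % of control, as the mean of three independent experiments.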

U-937 = experiment: Cytotoxicity against human U-937 cells assessed as reduction in cell viability at 10 to 100 nM after 48 hrs by MTT assay; format: toxicity, cell-based; settings: u-937, 48 h, 0.1 µM, dose 10-100 nM; summary of the method: as §1
[2] = Inhibition of LPS-induced IL-1beta secretion in human U-937 cells preincubated for 4 hrs with LPS followed by compound treatment for overnight by ELISA; format: functional, cell-based
Summary of the method: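 U937 cells in RPMI 1640 with 10% FBS, differentiated with […] for 24h. Primed with LPS (1 μg/ml) for 4h, then compound added at graded concentrations, 10 μM down to 1 nM, overnight. Supernatants stored at −80 °C, and human IL-1β measured by sandwich ELISA. IC50 from regression of % inhibition against log concentration.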

[3] = Inhibition of LPS-induced IL-1beta secretion in human U-937 cells measured after 24 hrs by ELISA; format: functional, cell-based; settings: U-937, 24 h
Summary of the method: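 U937 human histiocytic lymphoma cells, grown in RPMI 1640 with 10% FBS, differentiated into macrophages with […] for 24h. Compound given at graded concentrations, 10 μM down to 1 nM, together with LPS (1 μg/ml) for 24h. Supernatants frozen at −80 °C, then IL-1β measured by sandwich ELISA. IC50 taken from regression of % inhibition against log concentration.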

| SMILES | IC50 (Caspase-1) | Activity (Caspase-1 (Homo sapiens)) | other results |
| --- | --- | --- | --- |
| COc1cc2c(cc1OC)CN(C(=O)CCCn1nnnc1C(CC(C)(C)C)NCC(O)CC(=O)O)CC2 (stereo unspecified) | 14.6 µM | 9.49% | – |
| CC(C)CC(c1nnnn1CCCC(=O)N1CCc2ccccc2C1)N(Cc1ccc(F)cc1)CC(O)CC(=O)O (stereo unspecified) | 20.7 µM | 2.06% | – |
| O=C(O)C[C@H](O)CN[C@H](c1cccs1)c1nnnn1CCCC(=O)NCc1ccccc1 | – | 69.8% | – |
| O=C(O)CC(O)CNC(c1nnnn1CCCC(=O)NCc1ccccc1)C1CC1 (stereo unspecified) | – | 77.1% | – |
| O=C(O)CC(O)CN[C@@H](c1ccccc1)c1nnnn1CCCC(=O)N1CCc2ccccc2C1 (stereo partly specified) | – | 48.6% | – |
| O=C(O)CC(O)CNC(c1nnnn1CCCC(=O)N1CCc2ccccc2C1)C1CC1 (stereo unspecified) | – | 90% | – |
| CC(C)(C)CC(c1nnnn1CCCC(=O)N1CCc2ccccc2C1)N(Cc1ccc(F)cc1)CC(O)CC(=O)O (stereo unspecified) | 12.7 µM | 3.9% | – |
| CC(C)(C)C[C@H](c1nnnn1CCCC(=O)N1CCc2ccccc2C1)N(Cc1ccccc1)CC(O)CC(=O)O (stereo partly specified) | – | 4.45% | – |
| O=C(O)CC(O)CN[C@@H](c1cccs1)c1nnnn1CCCC(=O)N1CCc2ccccc2C1 (stereo partly specified) | – | 29% | – |
| CC(C)(C)CC(c1nnnn1CCCC(=O)N1CCc2ccccc2C1)N(Cc1ccccc1)CC(O)CC(=O)O (stereo unspecified) | 10.3 µM | 2.91% | – |
| O=C(O)CC(O)CNC(c1cccs1)c1nnnn1CCCC(=O)N1CCc2ccccc2C1 (stereo unspecified) | – | 77.2% | – |
| COc1cc2c(cc1OC)CN(C(=O)CCCn1nnnc1C(NCC(O)CC(=O)O)C(C)(C)C)CC2 (stereo unspecified) | – | 96.7% | – |
| CC(C)(C)CC(NCC(O)CC(=O)O)c1nnnn1CCCC(=O)NCc1ccccc1 (stereo unspecified) | – | 59.9% | – |
| CC(C)C(NCC(O)CC(=O)O)c1nnnn1CCCC(=O)N1CCc2ccccc2C1 (stereo unspecified) | – | 77.8% | – |
| CC(C)CC(c1nnnn1CCCC(=O)N1CCc2ccccc2C1)N(Cc1ccccc1)CC(O)CC(=O)[O-].[Na+] (stereo unspecified) | 12.1 µM | 2.47% | cytotoxicity at 48 h, 100 µM [1]: 50%; Activity (U-937): Non-Toxic; IC50 [2]: 0.85 µM; IC50 [3]: 0.35 µM |
| O=C(O)CC(O)CNC(c1ccccc1)c1nnnn1CCCC(=O)N1CCc2ccccc2C1 (stereo unspecified) | 94.1 µM | 48% | – |
| CC(C)(C)C(NCC(O)CC(=O)O)c1nnnn1CCCC(=O)N1CCc2ccccc2C1 (stereo unspecified) | – | 61.9% | – |
| O=C(O)CC(O)CN[C@H](c1ccccc1)c1nnnn1CCCC(=O)N1CCc2ccccc2C1 (stereo partly specified) | – | 40.5% | – |
| COc1cc2c(cc1OC)CN(C(=O)CCCn1nnnc1C(NCC(O)CC(=O)O)C1CC1)CC2 (stereo unspecified) | – | 80.6% | – |
| CC(C)(C)C[C@@H](NCC(O)CC(=O)O)c1nnnn1CCCC(=O)N1CCc2ccccc2C1 (stereo partly specified) | – | 9.71% | – |
| O=C(O)C[C@@H](O)CN[C@H](c1ccccc1)c1nnnn1CCCC(=O)NCc1ccccc1 | – | 63.3% | – |
| O=C(O)C[C@H](O)CN[C@@H](c1ccccc1)c1nnnn1CCCC(=O)NCc1ccccc1 | – | 62.4% | – |
| O=C(O)CC(O)CN[C@H](c1cccs1)c1nnnn1CCCC(=O)N1CCc2ccccc2C1 (stereo partly specified) | – | 37.2% | – |
| CC(C)CC(NCC(O)CC(=O)O)c1nnnn1CCCC(=O)N1CCc2ccccc2C1 (stereo unspecified) | 79.4 µM | 43.7% | – |
| CC(C)(C)CC(NCC(O)CC(=O)[O-])c1nnnn1CCCC(=O)N1CCc2ccccc2C1.[Na+] (stereo unspecified) | 15.1 µM | 8.12% | cytotoxicity at 48 h, 100 µM [1]: 50%; Activity (U-937): Non-Toxic; IC50 [3]: 50.1 µM |
| O=C(O)CC(O)CN[C@@H](c1cccs1)c1nnnn1CCCC(=O)NCc1ccccc1 (stereo partly specified) | – | 49.6% | – |
